Autophagy HCS: modulators of autophagy; MEF GFP-LC3 puncta imaging; test concentration mostly 10 µM; hit rate 0.98% among 190,000; AID 463193; calls only at 10 µM (by protocol);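 active means percentage of spot-positive cells more than 3 SD above its plate mean, without a fluorescence outlier flag or 80% toxicity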
L major viab: reduces viability of Leishmania major promastigotes. resazurin fluorescence viability. inhibition, % at 10 µM. hit rate 9% among 200,000. AID 1063; in the data active means inhibition above about 50%;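 further: promastigotes grown with compound for 44 hours at 28 °C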
Dynein cargo inh: dynein cargo transport inhibition | 3617.4 mouse cells, GR-EGFP nuclear translocation imaging; test concentration mostly 20 µM; stimulated with dexamethasone, 1 µM; hits give low values | z-score, hits read low | hit rate 0.47% among 220,000;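 active means plate z-score of nuclear minus cytoplasmic receptor signal below a set negative limit, without overly bright fluorescence or cell loss, cut at about -3.5 in these data, passing the limit was not always enough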;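 further: z-score of nuclear minus cytoplasmic ring GR-EGFP intensity difference per well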
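Buffer or medium: tet-free, stripped-serum medium; Also added: dexamethasone, 1.0 µM final; Technique: high-content fluorescence imaging after fixation; Times: 48 h induction, 1 h compound, 30 min dex at 37 °C; Read-out: per-cell GR-EGFP intensity, nucleus versus surrounding cytoplasmic ring, well-averaged.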
HCT116 bCat-KO: beta-catenin-lacking colon tumor cell growth suppression | viability, % at 10 µM | hit rate 1.5% among 140,000 | HCT116 beta-catenin knockout viability, CellTiter-Glo, 60 h; hits give low values;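 active means viability at or under a set limit, the compound median less 4 SD, cut at about 6% in these data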
PTEN del growth: growth suppressors of cells with PTEN tumor suppressor deletion. HCT116 PTEN-null viability, CellTiter-Glo, 60 h; hits give low values. viability, % at 10 µM. hit rate 1.2% among 140,000. AID 827;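 active means viability at or below a set limit, 4 SD under the median of all tested compounds, cut at about 3.7% in these data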;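 further: PTEN knockout HCT116 line with beta catenin targeted HCT116 as companion control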
Each line names hits and unclear results; the compound was inactive in the other large screens; ! = not active in a repeat. The list is not random: actives were taken first. Their share in the collection is about 9.2%.

O=C(N/N=C1/CN2CCC1CC2)c1cc2ccccc2cc1O	L major viab 92
O=C(CSC1c2ccccc2-c2ccccc21)N/N=C/c1ccccc1O	L major viab 100
C[n+]1c(-c2ccccc2)cc(-c2ccc(Cl)cc2)cc1-c1ccccc1	L major viab 99 (no result: HCT116 bCat-KO, PTEN del growth)
O=C(CCCOc1ccc(Cl)cc1Cl)N1CCC2(CC1)OCCO2	none
O=C1NC(=O)C(=Cc2ccc(-c3ccccc3[N+](=O)[O-])o2)C(=O)N1	none (no result: Autophagy HCS, L major viab, HCT116 bCat-KO, PTEN del growth)
O=[N+]([O-])c1ccc(NCCCN2CCOCC2)c2ncccc12	L major viab 87 (no result: HCT116 bCat-KO, PTEN del growth)
Cc1ccccc1-n1c(/C=C/c2ccccn2)nc2ccccc2c1=O	none (no result: Autophagy HCS, L major viab, HCT116 bCat-KO, PTEN del growth)
CCOc1ccc(Br)c(C2(O)CC(C)N(C)CC2C)c1 (stereo not drawn)	L major viab 83
Cc1ccc2c(c1)C1CN(C)CCC1N2C(=O)/C(C#N)=C/c1ccc2c(c1)OCO2 (stereo not drawn)	none (no result: HCT116 bCat-KO, PTEN del growth)
COc1cccc(C(=O)C2CCCN(Cc3ccc4nonc4c3)C2)c1 (stereo not drawn)	L major viab 89 (no result: HCT116 bCat-KO, PTEN del growth)
N#Cc1ccc(/C=C/C(=O)O)cc1	none (no result: Autophagy HCS, L major viab, HCT116 bCat-KO, PTEN del growth)
CN1CCN(C(=O)COc2ccc(-c3nc4ccccc4s3)cc2)CC1	L major viab 100
O=[N+]([O-])c1cc(F)c(N2CCCC2)cc1Br	none (no result: HCT116 bCat-KO, PTEN del growth)
CCCCCc1nc2ccccc2c(=O)n1-c1ccccc1[N+](=O)[O-]	L major viab 51
c1ccc2c(CCNCc3ccc4c(c3)OCO4)c[nH]c2c1	L major viab 77
CCOC(=O)C1(c2ccccc2)CCN(CC(=O)Nc2cccc3ccccc23)CC1	none
O=C(Cc1ccccc1)N1CCN(C2CCCC2)CC1	none
Cc1cc(OCCCC(=O)NCc2cccs2)ccc1Cl	L major viab 56
CCCCn1c(O)c(C=NC2CC3CCC2(C)C3(C)C)c(=O)[nH]c1=O (stereo not drawn)	none
CC12CC[C@H]3[C@@H](CCC4(O)C[C@H](O)CCC34/C=N/NC(=O)c3ccccc3Cl)C1(O)CCC2C1=CC(=O)OC1 (stereo partly drawn)	none (no result: Autophagy HCS, L major viab, HCT116 bCat-KO, PTEN del growth)
Nc1ccccc1C(=O)OCC(=O)N1CCc2ccccc21	none
O=C1CN(C(=O)CN2CCCCC2)C(c2ccccc2)c2cc(Br)ccc2N1 (stereo not drawn)	L major viab 98
O=c1[nH]c(=O)n(CCC2=CCCCC2)c(O)c1/C=N/Nc1ccccc1	L major viab 81
O=C(c1ccc(Cl)cc1)C1CCCN(Cc2ccc3ncccc3c2)C1 (stereo not drawn)	L major viab 88 (no result: HCT116 bCat-KO, PTEN del growth)
O=C(c1cc(F)ccc1F)C1CCCN(Cc2ccc3nonc3c2)C1 (stereo not drawn)	L major viab 86 (no result: HCT116 bCat-KO, PTEN del growth)
O=c1[nH]c(=O)n(Cc2ccccc2Cl)c(O)c1C=Nc1ccc(F)cc1	none (no result: HCT116 bCat-KO, PTEN del growth)
Cc1cccc(-n2c(/C=C/c3ccc([N+](=O)[O-])o3)nc3ccccc3c2=O)c1	Autophagy HCS inconclusive, L major viab 88, HCT116 bCat-KO 0.8, PTEN del growth 0.6
Cc1ccc(C2(O)CC(C)N(C)CC2C)cc1 (stereo not drawn)	L major viab 88
CCOC(=O)C1(CCOc2ccccc2)CCN(Cc2ccc(C)s2)CC1	L major viab 81 (no result: HCT116 bCat-KO, PTEN del growth)
BrCC1C[n+]2c(SCc3ccccc3)nc3sc4c(c3c2O1)CCCC4 (stereo not drawn)	none (no result: Autophagy HCS, L major viab, HCT116 bCat-KO, PTEN del growth)
O=C1NC(=O)C(CCc2ccncc2)(CCc2ccccn2)C(=O)N1c1ccc(Br)cc1 (stereo not drawn)	none (no result: HCT116 bCat-KO, PTEN del growth)
Cc1ccccc1-n1c(O)c(C=Nc2ccc(N(C)C)cc2)c(=O)[nH]c1=O	L major viab 58
CC(=O)c1c(C)[nH]c(C(=O)N2CCC3(CC2)OCCO3)c1C	none
O=C(CSC1c2ccccc2-c2ccccc21)N/N=C/c1ccc(C(=O)O)cc1	none (no result: HCT116 bCat-KO, PTEN del growth)
c1cc2c(cc1CCNC1C3CC4CC(C3)CC1C4)OCO2 (stereo not drawn)	L major viab 86
CCN(CCNc1ccc([N+](=O)[O-])c2cccnc12)S(=O)(=O)c1ccccc1	none
COP(=O)(C#Cc1ccccc1)C(O)c1ccc(Br)cc1 (stereo not drawn)	none (no result: Autophagy HCS, L major viab, HCT116 bCat-KO, PTEN del growth)
CCN(CC)c1ccc(N=Cc2c(O)n(-c3ccc(Cl)cc3)c(=O)[nH]c2=O)cc1	Autophagy HCS active
C=CCN1C(=O)/C(=C/c2cc(C)n(-c3ccccn3)c2C)C(=O)NC1=S	L major viab 96
c1ccc2c(CN3CCCCCC3)c[nH]c2c1	L major viab 57 (no result: HCT116 bCat-KO, PTEN del growth)
CC(NC(=O)Cc1cccc2ccccc12)C(=O)N1CCC(=O)CC1 (stereo not drawn)	none (no result: HCT116 bCat-KO, PTEN del growth)
CCOC(C(=O)OCCCN(CC)CC)(c1ccccc1)c1ccccc1	L major viab 100
CCN(CC)c1ccc(CNCCc2ccc(F)cc2)cc1	L major viab 96 (no result: HCT116 bCat-KO, PTEN del growth)
CN1C2CCC1CC(=NO)C2	none (no result: HCT116 bCat-KO, PTEN del growth)
CN1C2CCC1/C(=C/c1ccccn1)C(=O)/C2=C\c1ccccn1	L major viab 100, Dynein cargo inh -3.6, HCT116 bCat-KO 1.8, PTEN del growth 1.8
Cc1ccccc1-n1c(-c2ccoc2)nc2ccccc2c1=O	none (no result: HCT116 bCat-KO, PTEN del growth)
CN(C)c1ccc(N=Cc2c(O)n(CCC3=CCCCC3)c(=O)[nH]c2=O)cc1	Autophagy HCS active
CC(Cc1ccccc1Sc1ccccc1O)N(C)C (stereo not drawn)	L major viab 100
O=C(c1ccc2c3c(cccc13)CC2)C1CCCN(Cc2ncc[nH]2)C1 (stereo not drawn)	none (no result: HCT116 bCat-KO, PTEN del growth)
O=c1c2ccccc2nc(/C=C/c2ccc([N+](=O)[O-])o2)n1-c1ccc(O)cc1	L major viab 99 (no result: HCT116 bCat-KO, PTEN del growth)
Cc1nn(C2CCOC(C)(C)C2)c2c1C(c1ccc3c(c1)OCO3)SCC(=O)N2 (stereo not drawn)	none
CC1CCC(NCCc2ccc3c(c2)OCO3)CC1 (stereo not drawn)	L major viab 93
N#CSCC(=O)N1c2ccccc2CCc2ccccc21	L major viab 96, HCT116 bCat-KO 3.8, PTEN del growth 2.5
COc1ccc(CN2CCCCC2c2cccnc2)cc1C (stereo not drawn)	none
CC(C)N1CC=C(c2c[nH]c3ccccc23)CC1	none
CCOc1ccccc1N=C1SCCCN1C	none
CCC(CC)N1CCN(C(=O)Cc2ccccc2)CC1	none
Cc1ccc(C)c(NC(=S)NCCc2cnc[nH]2)c1	none (no result: Autophagy HCS, L major viab, HCT116 bCat-KO, PTEN del growth)
CN(C)CP(=O)(O)CN(C)C=O	none

Bioassay records from PubChem BioAssay.
